From publication PMC10209927 (Russian Journal of General Chemistry, 2023)

Legend:
[1] = target: T1, aldehyde reductase (ALR1) (Homo sapiens, UniProt P14550); assay: In vitro aldehyde reductase; assay type: biochemical
T1 sequence (P14550 1-325): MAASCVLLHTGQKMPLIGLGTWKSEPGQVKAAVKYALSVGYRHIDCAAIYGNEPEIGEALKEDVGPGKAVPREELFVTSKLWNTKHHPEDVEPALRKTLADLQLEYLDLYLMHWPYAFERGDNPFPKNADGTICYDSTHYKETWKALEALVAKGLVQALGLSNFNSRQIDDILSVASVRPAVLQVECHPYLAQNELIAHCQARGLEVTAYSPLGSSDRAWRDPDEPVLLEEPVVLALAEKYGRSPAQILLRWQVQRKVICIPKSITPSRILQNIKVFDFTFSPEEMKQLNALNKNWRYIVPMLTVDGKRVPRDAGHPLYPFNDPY
In short: (§1)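 Enzymes isolated and purified by earlier reported methods, ALR1 at 2.19 μg/well and ALR2 at 1.85 μg/well. Test compound (20 µL of 1 mM solution) was preincubated with the enzyme in 100 mM KH2PO4, pH 6.2, at 37°C for 10 min. Then substrate (50 mM as added) and NADPH (0.5 mM as added) were introduced. OD340 was read after 30 min. % inhibition = 100 − (A test/A control × 100). IC50 ± SEM was determined for compounds with >50% inhibition.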

aldose reductase (ALR2) = aldose reductase (ALR2) (Homo sapiens, UniProt P15121); assay: In vitro aldose reductase; assay type: biochemical
In short: as §1

| IC50 [1] | IC50 (aldose reductase (ALR2)) | SMILES |
| --- | --- | --- |
| 90 ± 0.56 µM | 28 ± 1.23 µM | O=C1N=C(Nc2ccccc2)S/C1=C\c1ccccc1OCc1cn(Cc2cccc(Cl)c2)nn1 [Compound 9b, (Z)-5-(2-{[1-(3-Chlorobenzyl)-1H-1,2,3-triazol-4-yl]methoxy}benzylidene)-2-(phenylamino)thiazol-4(5H)-one] |
|  | 10 ± 1.56 µM | O=C1N=C(Nc2ccccc2)S/C1=C\c1ccccc1OCc1cn(Cc2ccc(Cl)cc2)nn1 [Compound 9c, (Z)-5-(2-{[1-(4-Chlorobenzyl)-1H-1,2,3-triazol-4-yl]methoxy}benzylidene)-2-(phenylamino)thiazol-4(5H)-one] |
